Common to all, as to assay type: cell-based
Experiment [1] relates to T1, Trace amine-associated receptor 1 (Homo sapiens), Q96RJ0 [D103A].
T1 sequence (whole entry): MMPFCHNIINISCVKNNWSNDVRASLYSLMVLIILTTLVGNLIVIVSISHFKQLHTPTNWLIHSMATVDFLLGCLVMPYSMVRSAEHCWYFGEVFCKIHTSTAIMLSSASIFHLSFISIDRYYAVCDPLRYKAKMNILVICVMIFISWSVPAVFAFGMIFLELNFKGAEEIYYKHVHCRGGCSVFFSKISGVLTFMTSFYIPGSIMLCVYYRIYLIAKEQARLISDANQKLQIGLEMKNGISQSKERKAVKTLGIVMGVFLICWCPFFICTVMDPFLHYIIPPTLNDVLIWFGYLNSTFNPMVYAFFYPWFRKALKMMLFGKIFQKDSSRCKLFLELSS
The experiment can be described thus: Agonist activity against TAAR1 D103A mutant (unknown origin) expressed in HEK293 cells assessed as increase in cAMP accumulation incubated for 30 mins by HTRF assay. A digest of the protocol: (§1)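 HEK293 cells harvested 48 h after transfection with plasmid at 1 μg mL–1; 8000 cells per well incubated 30 min at 37 °C with agonist over 10–4 to 10–10 M. cAMP read by HTRF (d2-cAMP plus Eu-cryptate antibody, 1 h room temperature; excitation 330 nm, emission 620/665 nm). pEC50 and Emax from dose–response curves; mean ± s.e.m. of three independent experiments, each in technical triplicate.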
On the technique in general: cAMP levels reflect the balance of adenylyl cyclase and phosphodiesterase activity.

Experiment [2] has as its system T2, Trace amine-associated receptor 1 (Homo sapiens), Q96RJ0 [Y294A].
T2 sequence (whole entry): T1 sequence (whole entry) with A103D, Y294A
The experiment can be described thus: Agonist activity against TAAR1 Y294A mutant (unknown origin) expressed in HEK293 cells assessed as increase in cAMP accumulation incubated for 30 mins by HTRF assay. A digest of the protocol: as §1

Experiment [3] deals with T3, Trace amine-associated receptor 1 (Homo sapiens), Q96RJ0 [I104A].
T3 sequence (whole entry): T1 sequence (whole entry) with A103D, I104A
Nature of the experiment: Agonist activity against TAAR1 I104A mutant (unknown origin) expressed in HEK293 cells assessed as increase in cAMP accumulation incubated for 30 mins by HTRF assay. A digest of the protocol:
as §1

In experiment [4] the test system is T4, Trace amine-associated receptor 1 (Homo sapiens), Q96RJ0 [F186A].
T4 sequence (whole entry): T1 sequence (whole entry) with A103D, F186A
Nature of the experiment: Agonist activity against TAAR1 F186A mutant (unknown origin) expressed in HEK293 cells assessed as increase in cAMP accumulation incubated for 30 mins by HTRF assay. A digest of the protocol: as §1

Experiment [5] deals with T5, Trace amine-associated receptor 1 (Homo sapiens), Q96RJ0 [W264A].
T5 sequence (whole entry): T1 sequence (whole entry) with A103D, W264A
The experiment can be described thus: Agonist activity against TAAR1 W264A mutant (unknown origin) expressed in HEK293 cells assessed as increase in cAMP accumulation incubated for 30 mins by HTRF assay. A digest of the protocol: as §1

Experiment [6] deals with T6, Trace amine-associated receptor 1 (Homo sapiens), Q96RJ0 [F267A].
T6 sequence (whole entry): T1 sequence (whole entry) with A103D, F267A
Nature of the experiment: Agonist activity against TAAR1 F267A mutant (unknown origin) expressed in HEK293 cells assessed as increase in cAMP accumulation incubated for 30 mins by HTRF assay. A digest of the protocol: as §1

Experiment [7] relates to T7, Trace amine-associated receptor 1 (Homo sapiens), Q96RJ0 [G293A].
T7 sequence (whole entry): T1 sequence (whole entry) with A103D, G293A
Nature of the experiment: Agonist activity against TAAR1 G293A mutant (unknown origin) expressed in HEK293 cells assessed as increase in cAMP accumulation incubated for 30 mins by HTRF assay. A digest of the protocol:
as §1

The subject of experiment [8] is T8, Trace amine-associated receptor 1 (Homo sapiens), Q96RJ0 [F268A].
T8 sequence (whole entry): T1 sequence (whole entry) with A103D, F268A
Nature of the experiment: Agonist activity against TAAR1 F268A mutant (unknown origin) expressed in HEK293 cells assessed as increase in cAMP accumulation incubated for 30 mins by HTRF assay. The conditions noted are these: filed as agonist. A digest of the protocol: as §1

The subject of experiment [9] is T9, Trace amine-associated receptor 1 (Homo sapiens), Q96RJ0 [V184A].
T9 sequence (whole entry): T1 sequence (whole entry) with A103D, V184A
The experiment can be described thus: Agonist activity against TAAR1 V184A mutant (unknown origin) expressed in HEK293 cells assessed as increase in cAMP accumulation incubated for 30 mins by HTRF assay. A digest of the protocol: as §1

For experiment [10], the system named is T10, Trace amine-associated receptor 1 (Homo sapiens), Q96RJ0 [I290A].
T10 sequence (whole entry): T1 sequence (whole entry) with A103D, I290A
Nature of the experiment: Agonist activity against TAAR1 I290A mutant (unknown origin) expressed in HEK293 cells assessed as fold increase in cAMP accumulation incubated for 30 mins by HTRF assay relative to control. Particulars: filed as agonist.

The test system of experiment [11] is T11, Trace amine-associated receptor 1 (Homo sapiens), Q96RJ0 [F195A].
T11 sequence (whole entry): T1 sequence (whole entry) with A103D, F185A
The experiment can be described thus: Agonist activity against TAAR1 F195A mutant (unknown origin) expressed in HEK293 cells assessed as increase in cAMP accumulation incubated for 30 mins by HTRF assay. A digest of the protocol:
as §1

Changes are numbered by the printed parent chain. Active and inactive are the calls of the source. No cut-off for these calls is given here.

Take `CN[C@@H](C)Cc1ccccc1`: the result in experiment [1], in experiment [2], in experiment [3], in experiment [4], in experiment [5] and in [6] was inactive. In addition, the outcome in experiment [7] and in experiment [11] was inactive. Besides, the outcome in experiment [8] and in experiment [9] (filed as agonist) was Active. Further, the fold change (FC) in experiment [10] is 6.
For the compound `NCCc1ccccc1`, the result in [4] and in [9] was inactive. Moreover, in experiment [8], the result was Active.
